Laboratory results: the RNAGym collection of RNA variant scans (doi:10.1126/science.aae0568)
Variants at the floor of the assay were thinned out.

B1: tRNA (parent)
chain: GUUCCGUUGGCGUAAUGGUAACGCGUCUCCCUCCUAAGGAGAAGACUGCGGGUUCGAGUCCCGUACGGAACG

Variants of: B1
Assay: yeast fitness relative to wild type (ratio to wild type); higher = fitter; tRNA-Arg(CCU), competitive growth, 37 C, YPD
How it was run: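 For this measurement, the tRNA-Arg(CCU) gene was varied by chemical synthesis at a 3% per-site mutation rate across 69 sites, and each variant was placed at the native genomic locus in Saccharomyces cerevisiae. The pooled strains went through a 24-hour competition in YPD at 37°C in six parallel replicates, with amplicons from start and end populations read by 100-nucleotide paired-end sequencing. Darwinian fitness relative to wild type followed from the change in each genotype's frequency. Genotypes needed ≥ 100 starting reads, and estimates < 0.5 were set to 0.5.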

Point of comparison: U3A A14C, yeast fitness 0.567. Against it:
- U2G A45U C46G A69C — lower, 0.537
- U3A A20U C29G A40U G50C — lower, ≤ 0.5
- U3A A14G G23C C49G — lower, 0.503
- U2G G10C A40G A57G — lower, ≤ 0.5
- U2G A42U — higher, 0.804
- U2G A37C G41A C49U — lower, ≤ 0.5
- U2G G17A C24U A36U A37U — higher, 0.585
- U2G U7G U26A C49U A65U — lower, ≤ 0.5
- U2G U7G U16C C34U G50A U54C A65U — lower, ≤ 0.5
- U2G G10C — lower, 0.527
- U3A A70G — higher, 1
- U2G G6A — higher, 0.634
- U2G U7G U16C C34U U54C A65U — lower, ≤ 0.5
- U2G C61U A70G — higher, 0.795
- U2G C4U C27A C66A — lower, ≤ 0.5
- U2G G12U A43U — higher, 0.631
- U2G C31U G50A C60U — lower, ≤ 0.5
- U2G G12A U35C — lower, ≤ 0.5
- U2G G44C G58C — higher, 0.647
- U3A A36G A42C — higher, 0.647
- U3A A36G A42U — higher, 0.619
- U2G U28A — higher, 0.645
- U2G U28C — higher, 0.825
- U3A A14U A42U C55A — lower, ≤ 0.5
- U2G C31U U64G A65U — lower, ≤ 0.5
- U3A A15U G23C C27U G52A C66U — lower, ≤ 0.5
- U3A A21C C33U U35A G51C G68C A70U — lower, 0.564
- U3A A43U C66U — higher, 0.635
- U2G U26C — higher, 0.918
- U2G U16A — higher, 1.15
- U2G U16C — higher, 0.969
- U2G U59C C66A G67A — lower, ≤ 0.5
- U2G C49U C66U — higher, 0.606
- U3A A43C — higher, 0.883
- U3A A43U — higher, 0.929
- U2G A20C G25A A69C — lower, ≤ 0.5
- U2G A65C — higher, 0.897
- U2G U8C C22U C24G U32C A37G A69G A70G — lower, ≤ 0.5
- U2G C46A C66U — higher, 0.584
- U2G G63A — higher, 0.876
- U2G C11U G52C C55G A70G — lower, ≤ 0.5
- U2G C29G C33G — lower, ≤ 0.5
- U2G U13G C49U G56A A70G — lower, ≤ 0.5
- U3A A40C C60U C62G — lower, ≤ 0.5
- U2G A37C U54C — lower, ≤ 0.5
- U2G C30U G58C G63C — higher, 0.618
- U2G U3C C55U C61A — lower, ≤ 0.5
- U2G C33A C49G — lower, ≤ 0.5
- U2G C11G C46G G51C U53A — lower, ≤ 0.5
- U2G A40C A65G C66G — lower, ≤ 0.5
- U2G C34U A36C — lower, ≤ 0.5
- U2G C34U A69U — lower, 0.543
- U2G C31G G39C C60A — lower, ≤ 0.5
- U2G A45G — higher, 0.869
- U2G G44C C55G — lower, ≤ 0.5
- U3A A15C G17C — lower, 0.507
- U2G U28G G51C U64A C66U A69C — lower, ≤ 0.5
- U2G C24A C46A A70C — higher, 1.01
- U2G C46A G68C — lower, ≤ 0.5
- U3A A15G U19A U32C G41A G50A — lower, ≤ 0.5
- U2G C11G A20G C24U C31G — higher, 0.615
- U2G C33U A65C — lower, ≤ 0.5
- U3A A14U G50A A69C — lower, ≤ 0.5
- U2G G25C U28G A42C C61U — lower, ≤ 0.5
- U2G G9A — higher, 1.01
- U3A A21G U35A A40U U54C — lower, ≤ 0.5
- U2G U3C A20G C33U G39A — lower, ≤ 0.5
- U3A A15G G48C — higher, 0.595
- U2G A20G C33U G39A A65G — lower, ≤ 0.5
- U2G G25A — higher, 0.986
- U3A A15G C24A — lower, ≤ 0.5
- U2G C24U A69U — higher, 0.681
- U3A A21U G51C — lower, ≤ 0.5
- U2G A14C A42C C49U A65C — lower, ≤ 0.5
- U2G A36U C46G C62A A69C — lower, ≤ 0.5
- U2G C11U G23A — lower, ≤ 0.5
- U2G C29G A43C — lower, 0.548
- U3A A37C C61A — lower, ≤ 0.5
- U2G U35G A45G C49G U59C C60U A69C — higher, 0.618
- U2G C46A G56C — lower, ≤ 0.5
- U2G C11G A36C C61G G63A — lower, ≤ 0.5
- U2G C31G A57U C60A — lower, ≤ 0.5
- U2G C30G C62G — higher, 0.591
- U3A A65C A70C — higher, 0.679
- U2G G50C U59A — lower, 0.547
- U2G U13A C60U — higher, 0.816
- U2G A21G C49U — higher, 0.708
- U3A A14G A15G A20U A37G G41A C62U C66U — lower, ≤ 0.5
- U2G A36G G51A — lower, ≤ 0.5
- U2G C4U C33G A37U U64G — lower, ≤ 0.5
- U2G G18A C29G C31G G52A — lower, ≤ 0.5
- U2G G51A G58C — lower, 0.562
- U2G A21C C22U C31U C33U C62A — lower, ≤ 0.5
- U2G U54A C61U A65C G67U — higher, 0.576
- U2G A43G G56A — higher, 0.589
- U2G C33U G58C A70U — higher, 0.581
- U2G C27U A36G C62A — lower, ≤ 0.5
- U3A A37C G44C A45U — lower, ≤ 0.5
- U2G A20U — higher, 0.757
- U2G U19G A70C — higher, 0.685
- U2G U13C A21G U35A C55U A70G — lower, ≤ 0.5
- U2G C4A C22U U28G A42U C62U A70U — lower, ≤ 0.5
- U2G C31A G56U G67A A70C — lower, ≤ 0.5
- U3A A14C A37C C49U — lower, ≤ 0.5
- U2G A36G A69U — lower, 0.56
- U2G U3C G10C A69C — lower, ≤ 0.5
- U3A A40C C62G G68C — lower, ≤ 0.5
- U2G C24A A45G C61G C62U — lower, ≤ 0.5
- U2G G51C — lower, 0.543
- U2C U47A U64A — lower, ≤ 0.5
- U3A — higher, 1
- U2G U19A A21G A65U G67C — lower, 0.543
- U2G C11A C30A A57U — lower, ≤ 0.5
- U2G A42C U47A A65U — lower, ≤ 0.5
- U2G U3A C5U U7C U8C A20C U35C A37U A57C — lower, ≤ 0.5
- U2G C66U — higher, 0.858
- U3A A40C U47A — higher, 0.647
- U3A A20U A45U G58C G67C — lower, ≤ 0.5
- U2G A14C A42C — lower, ≤ 0.5
- U2G C24A A45G — higher, 0.586
- U3A A14U C60U C62U A70G — higher, 0.651
- U2G C11U G23A C46U U54A — lower, ≤ 0.5
- U2G G48C C66U — lower, 0.519
- U2G C5U C34G C62U — lower, ≤ 0.5
- U2C U64G C66A — lower, ≤ 0.5
- U2G G12C — higher, 0.757
- U3A A15U G48A A57G C61A — lower, ≤ 0.5
- U3A C4A — higher, 0.681
- U2G G9C A20G A42C C46G C49U G63A A69C — lower, ≤ 0.5
- U2G C29A A40U — lower, ≤ 0.5
- U2G C34U U35C — lower, ≤ 0.5
- U2G C60U — higher, 0.782
- U3A A14C A37C U47A — lower, ≤ 0.5
- U3A A42C A65U C66U G67C — higher, 0.569
- U2G C11U C30U C55A A65C — lower, ≤ 0.5
- U2G C4U G56A C61A C62U A65U A69C — lower, ≤ 0.5
- U2G C27G G67U — lower, ≤ 0.5
- U2G C27G G67C — lower, ≤ 0.5
- U2C U47C G67C — higher, 0.719
- U2G G6A C27U A36U C60G — lower, 0.526
- U3A A20U C31G — lower, 0.535
- U2G U32C A40G — lower, ≤ 0.5
- U2G C31U U54G — lower, ≤ 0.5
- U2G C4A A37U — lower, ≤ 0.5
- U2G G18C U26A C33U C46U A57C — lower, ≤ 0.5
- U2G G52A — higher, 0.774
- U2G C22U C24G A69C — higher, 0.579
- U2G G56A — higher, 0.896
- U3A A69U — higher, 0.999
- U2G C27G G63A A65C G68C — higher, 0.632
- U2G C30G — higher, 0.679
- U2G U8C C27U C46U — higher, 0.789
- U2G A20C G38A C46A — lower, ≤ 0.5
- U2G C27U C46U G58A — higher, 0.662
- U3A A15C U35A G52C C55A — lower, ≤ 0.5
- U3A A21C G25U A43C C61A C62U — higher, 0.592
- U2G G25A U53A — lower, ≤ 0.5
- U2G C11U A40G G50C — lower, ≤ 0.5
- U2G G18C G23U U64A — higher, 0.606
- U2G C11G G38C G44A — lower, ≤ 0.5
- U2G C4U G25A A40C C46U — lower, ≤ 0.5
- U2G C4A U16C C61G — higher, 0.571
- U2G C11G A20U C24G C55A C61U — lower, ≤ 0.5
- U3A A20G C55G C61U — lower, ≤ 0.5
- U2G A14U — lower, 0.502
- U2G G48C G52C C62G C66U — lower, ≤ 0.5
